Test results reported in ChEMBL document CHEMBL4732136, “Synthesis, Tumor Specificity, and Photosensitizing Efficacy of Erlotinib-Conjugated Chlorins and Bacteriochlorins: Identification of a Highly Effective Candidate for Photodynamic Therapy of Cancer” (J Med Chem, 2021).
pIC50: −log10 of the molar value.

Legend:
[1] = Drug uptake in human HN-143 cells assessed as increase in drug retention retention at 3 uM in medium with 10% FBS incubated for 5 hrs followed by 40 hrs chase period by inverted fluorescence microscopic analysis; format: ADME, cell-based; settings: hn-143, 5 h
Procedure, shortened: (§1)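 Five-day co-cultures of HN-143 tumor epithelial cells and HN-166 tumor fibroblasts, both primary head & neck tumor cultures grown on collagen-1 under selective media. PS in 10% FBS medium for 5 h, then 40 h chase without PS. Phase-contrast and fluorescence images taken at 100X with 500 ms exposure; signal normalized to recording time and cell number.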

[2] = Drug uptake in tumor of SCID mouse xenografted with human UMUC3 cells assessed as drug accumulation by measuring fold decrease to that of liver at 0.47 micromol/kg, iv followed by light irradiation at 665 nm at a dose of 135 J/cm2 and 75 mW/cm2 and measured after 24 hrs by IVIS analysis; format: ADME, organism-based, Neoplasm; settings: in vivo
Procedure, shortened: (§2)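 Female SCID mice with UMUC3 flank/shoulder tumors, 3 per group. PS in 1% Tween80/5% dextrose given iv at 0.47, 0.25 or 0.125 μmol/kg. Whole-body fluorescence imaging by IVIS at several times after injection; average radiant efficiency measured in tumor, liver and skin.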

[3] = Drug uptake in tumor of SCID mouse xenografted with human UMUC3 cells at 0.47 micromol/kg, iv pretreated with compound followed by light irradiation at a dose of 135 J/cm2 and 75 mW/cm2 measured after 24 hrs by IVIS analysis; format: ADME, organism-based, Neoplasm; settings: in vivo, dose 0.47 µmol/kg; procedure, shortened: as §2
[4] = Drug uptake in tumor of SCID mouse xenografted with FaDu cells assessed as drug accumulation by measuring fold increase to that of liver at 0.47 micromol/kg, iv pretreated with compound followed by light irradiation at a dose of 135 J/cm2 and 75 mW/cm2 and measured after 24 hrs by IVIS analysis; format: ADME, organism-based, Neoplasm; settings: in vivo, dose 0.47 µmol/kg
Procedure, shortened: (§3)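 Female SCID mice bearing FaDu tumors 4–5 mm in diameter, 3 per group. PS in 1% Tween80/5% dextrose given iv at 0.47, 0.25 or 0.125 μmol/kg. IVIS whole-body fluorescence imaged at several time points; average radiant efficiency measured in tumor, liver and skin.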

[5] = tested on: UMUC3; assay: Photosensitizing activity in human UMUC3 cells assessed as reduction in cell viability pretreated with compound for 24 hrs followed by light irradiation at 1 J/cm2 and measured after 48 hrs by MTT assay; format: functional, cell-based; settings: UMUC3, light or radiation study
Procedure, shortened: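 Cells plated 0.01x10⁶ to 0.05x10⁶ cells/ml and allowed to adhere 24 h before photosensitizer was added, top dose 1600 nM with 2-fold serial dilutions. Plates received no light (0 J/cm²) or 1 J/cm² at 565 mW, 15 cm spot. After 48 h, MTT added for 3 h, formazan solubilized in DMSO and read at 570 nm; IC₅₀ fitted from dose-response.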

[6] = Drug uptake in tumor of SCID mouse xenografted with FaDu cells at 0.47 micromol/kg, iv pretreated with compound followed by light irradiation at a dose of 135 J/cm2 and 75 mW/cm2 and measured at 6 hrs by IVIS analysis; format: ADME, organism-based, Neoplasm; settings: in vivo, dose 0.47 µmol/kg; procedure, shortened: as §3
[7] = Drug uptake in human HN-166 cells assessed as increase in drug retention retention at 3 uM in medium with 10% FBS incubated for 5 hrs followed by 40 hrs chase period by inverted fluorescence microscopic analysis; format: ADME, cell-based; settings: hn-166, 5 h; procedure, shortened: as §1
[8] = tested on: FaDu; assay: Photosensitizing activity in human FaDu cells assessed as reduction in cell viability pretreated with compound for 24 hrs followed by light irradiation at 1 J/cm2 and measured after 48 hrs by MTT assay; format: functional, cell-based; settings: light or radiation study
Procedure, shortened: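 Cells seeded at 0.01–0.05 x 10⁶ cells/ml; PS added 24 h after plating, top dose 1600 nM with 2-fold serial dilutions. Plates given 0 or 1 J/cm² light. MTT added 48 h later, formazan dissolved in DMSO, absorbance at 570 nm; IC50 from curve fitting.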

[9] = tested on: FaDu; assay: Photodynamic antitumor activity against human FaDu cels xenografted in SCID mouse assessed as cure rate at 0.47 micromol/kg, iv pretreated with compound followed by light irradiation at a dose of 135 J/cm2 and 75 mW/cm2 and measured after 60 days post dose relative to control; format: functional; settings: dose 0.47 µmol/kg; time 60 day
Procedure, shortened: (§4)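 FaDu-bearing female SCID mice (5 per group per experiment) given iv PS at 0.47, 0.25 or 0.125 μmol/kg in Tween80/dextrose. Tumors irradiated 24 h post-injection at 665 nm, 135 J/cm², 75 mW/cm². Tumor growth measured daily for 60 days, with euthanasia above 400 mm³. Cure taken as tumor-free at day 60; survival analysed by log-rank test.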

[10] = Drug uptake in human CFSE-stained HN-121 cells assessed as increase in drug retention at 1.6 uM in medium with 10% FBS followed by 48 hrs chase period by inverted fluorescence microscopic analysis; format: ADME, cell-based; settings: hn-121, 48 h
[11] = Drug uptake in human FaDu clone 49 cells assessed as increase in drug retention at 1.6 uM in RPMI medium with 10% FBS followed by 48 hrs chase period by inverted fluorescence microscopic analysis
[12] = tested on: UMUC3; assay: Photodynamic antitumor activity against human UMUC3 cels xenografted in SCID mouse assessed as cure rate at 0.47 micromol/kg, iv pretreated with compound followed by light irradiation at a dose of 135 J/cm2 and 75 mW/cm2 and measured after 60 days post dose relative to control; format: functional; settings: dose 0.47 µmol/kg; time 60 day
Procedure, shortened: (§5)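 UMUC3-bearing female SCID mice given iv PS in 1% Tween80/5% dextrose. Mice restrained and tumors irradiated at 665 nm, 135 J/cm² over 30 min at 75 mW/cm², at the time of maximal tumor uptake. Tumor regrowth measured daily for 60 days; mice euthanized above 400 mm³. Cure plotted as survival curves and compared by log-rank (Mantel-Cox) test.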

[13] = tested on: FaDu; assay: Photodynamic antitumor activity against human FaDu cels xenografted in SCID mouse assessed as cure rate at 0.47 micromol/kg, iv pretreated with compound followed by light irradiation at a dose of 135 J/cm2 and 75 mW/cm2 and measured at 24 hrs post dose relative to control; format: functional; settings: dose 0.47 µmol/kg; procedure, shortened: as §4
[14] = Drug uptake in human HNT1 cells at 3.2 uM incubated for 30 mins in DMEM media with 10% FBS followed by […] in compound-free medium by inverted fluorescence microscopic analysis; format: ADME, cell-based; settings: hnt1, 0.5 h, in the assay text read “in serum-free medium” for “in DMEM media with 10% FBS”
Procedure, shortened: (§6)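 Confluent HNT1 cultures (passage 116) given 3.2 μM PS for 30 min in serum-free medium, then 5 h in serum-containing medium with PS, then 15 h chase in serum medium without PS. Fluorescence recorded at 100X with varied camera exposures and quantified digitally; pixel signal normalized to time and cell number.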

[15] = Drug uptake in skin of SCID mouse xenografted with FaDu cells at 0.47 micromol/kg, iv pretreated with compound followed by light irradiation at a dose of 135 J/cm2 and 75 mW/cm2 and measured at 24 hrs by IVIS analysis; format: ADME, organism-based, Skin of body; settings: in vivo, dose 0.47 µmol/kg; procedure, shortened: as §3
[16] = tested on: UMUC3; assay: Photodynamic antitumor activity against human UMUC3 cells xenografted in SCID mouse assessed as tumor retention at 0.47 micromol/kg, iv pretreated with compound followed by light irradiation at a dose of 135 J/cm2 and 75 mW/cm2 measured at day 30 post dose relative to control; format: functional; settings: dose 0.47 µmol/kg; time 30 day; procedure, shortened: as §5
[17] = Drug uptake in human HNT1 cells at 3.2 uM incubated for 30 mins in serum free medium followed by […] in compound-free medium by inverted fluorescence microscopic analysis; format: ADME, cell-based; settings: hnt1, 0.5 h; procedure, shortened: as §6
[18] = Drug uptake in liver of SCID mouse xenografted with FaDu cells at 0.47 micromol/kg, iv pretreated with compound followed by light irradiation at a dose of 135 J/cm2 and 75 mW/cm2 and measured at 24 hrs by IVIS analysis; format: ADME, organism-based; settings: in vivo, dose 0.47 µmol/kg; procedure, shortened: as §3
[19] = Drug uptake in tumor of SCID mouse xenografted with FaDu cells at 0.47 micromol/kg, iv pretreated with compound followed by light irradiation at a dose of 135 J/cm2 and 75 mW/cm2 and measured at 24 hrs by IVIS analysis; format: ADME, organism-based, Neoplasm; settings: in vivo, dose 0.47 µmol/kg; procedure, shortened: as §3
[20] = Drug uptake in tumor of SCID mouse xenografted with FaDu cells assessed as fold increase at 0.47 micromol/kg, iv pretreated with compound followed by light irradiation at a dose of 135 J/cm2 and 75 mW/cm2 and measured at 24 hrs by IVIS analysis; format: ADME, organism-based, Neoplasm; settings: in vivo, dose 0.47 µmol/kg; procedure, shortened: as §3
[21] = tested on: FaDu; assay: Photodynamic antitumor activity against human FaDu cells xenografted in SCID mouse assessed as cure rate at 0.47 micromol/kg, iv pretreated with compound followed by light irradiation at a dose of 135 J/cm2 and 75 mW/cm2 measured at 24 hrs relative to control; format: functional; settings: dose 0.47 µmol/kg; procedure, shortened: as §4
[22] = Drug uptake in skin of SCID mouse xenografted with human UMUC3 cells at 0.47 micromol/kg, iv pretreated with compound followed by light irradiation at a dose of 135 J/cm2 and 75 mW/cm2 measured at 24 hrs by IVIS analysis; format: ADME, organism-based, Skin of body; settings: in vivo, dose 0.47 µmol/kg; procedure, shortened: as §2
[23] = Drug uptake in liver of SCID mouse xenografted with human UMUC3 cells at 0.47 micromol/kg, iv pretreated with compound followed by light irradiation at a dose of 135 J/cm2 and 75 mW/cm2 measured at 24 hrs by IVIS analysis; format: ADME, organism-based; settings: in vivo, dose 0.47 µmol/kg; procedure, shortened: as §2

| Drug uptake [3] | Drug uptake [10] | Drug uptake [11] | Drug uptake [15] | Drug uptake [18] | Drug uptake [19] | Structure (SMILES) | pIC50 [5] | pIC50 [8] | Activity [13] [%] | further results |
| --- | --- | --- | --- | --- | --- | --- | --- | --- | --- | --- |
| Active | Active | Active |  |  |  | CCCCCCOC(C)c1c(C)c2cc3nc(c4c5[nH]c(cc6nc(cc1[nH]2)C(C)=C6CC)c(C)c5C(=O)C4)[C@@H](CCC(=O)NCCCCn1cc(-c2cccc(Nc4ncnc5cc(OCCOC)c(OCCOC)cc45)c2)nn1)[C@@H]3C (stereo not given in full) | 7.69 | 7.75 |  | Drug uptake [1]: Active; fold change (FC) [2]: 2; fold change (FC) [4]: 2; Drug uptake [6]: Active; Drug uptake [7]: Active; Activity [9]: 40%; Activity [12]: 20% |
| Active |  |  | Active | Active | Active | CCCCCCOC(C)c1c(C)c2cc3nc(c4c5[nH]c(cc6nc(cc1[nH]2)C(C)=C6CC)c(C)c5C(=O)C4)[C@@H](CCC(=O)O)[C@@H]3C (stereo not given in full) [HPPH] | 7.16 | 7.36 | 30 | Drug uptake [14]: Active; Activity [16]: 30%; Drug uptake [17]: Active |
| Active | Active | Active | Active | Active | Active | CCC1=C(C)c2cc3[nH]c(cc4nc(c5c6[nH]c(cc1n2)c(C)c6C(=O)C5)[C@@H](CCC(=O)OC)[C@@H]4C)c(C)c3C(C)OCc1ccc(C#Cc2cccc(Nc3ncnc4cc(OCCOC)c(OCCOC)cc34)c2)cc1 (stereo not given in full) | 7.68 | 7.22 | 66 | fold change (FC) [20]: 2; Activity [21]: 66%; Drug uptake [22]: Active; Drug uptake [23]: Active |
